Compound activity as filed in PubChem.
This is a sample that favours compounds with a hit; in the whole collection about 3.1% have one here.
CFTR F508del cor – F508del CFTR correction, initial screen, CFBE line, single point; actives 0.36% (n = 350,000); AID 720511, 2013; activity (quench increase), % at 7.58 µM; CFBE cells, YFP halide quenching; stimulated with forskolin plus potentiator P3; % fluorescence drop versus neutral controls;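 active = mean added fluorescence quench of at least 8% versus neutral control, with both replicates also reaching 8%; inconclusive = only one of the mean or replicate conditions met; inactive = mean below 8% and not both replicates reaching 8%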;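 note: cells transiently co-express mutant CFTR-F508del with the halide-sensitive YFP; corrector assay measuring rescue of mutant channel to the surface after 24 h compound exposure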
rRNA inh HTS – reduced GFP signal of wild-type E. coli, primary screen, bacterial rRNA inhibitor project, GFP/RFP fluorescence, OD600, single point. E. coli WT GFP vs humanized-ribosome RFP mutants, 24 h; hits give low values; DMSO median 0, no signal -100. GFP signal change (wild-type ribosome), % (concentration not given with the values). actives 1.6% (n = 350,000);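 active = significant combined selectivity score with lowered wild-type GFP, culture density cut under 30%, mutant RFP and density less affected; inactive = any of these conditions unmet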
SIRT5 block – SIRT5 desuccinylase inhibitors, primary screen, biochemical, fluorescence imaging, single point, set 5 | actives 1.1% (n = 330,000) | inhibition, % at 15 µM | Purified SirT5, succinyl-peptide AMC, trypsin-coupled fluorescence | NAD-dependent protein deacylase sirtuin-5, mitochondrial (Homo sapiens), Q9NXA8; in the data active = inhibition above about 15%; inconclusive = no clear call, values can overlap the other calls
Target sequence (Q9NXA8 whole entry, looked up): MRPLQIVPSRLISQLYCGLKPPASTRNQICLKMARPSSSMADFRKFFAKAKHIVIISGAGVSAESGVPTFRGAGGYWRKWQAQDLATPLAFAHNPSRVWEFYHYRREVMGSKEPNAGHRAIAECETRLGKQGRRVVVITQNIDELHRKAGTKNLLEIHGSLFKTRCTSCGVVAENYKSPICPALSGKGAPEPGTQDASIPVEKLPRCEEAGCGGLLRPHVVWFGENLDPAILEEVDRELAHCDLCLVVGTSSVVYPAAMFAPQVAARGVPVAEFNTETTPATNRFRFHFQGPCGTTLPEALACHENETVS
S100A4 inh HTS – inhibitors of S100A4-myosin IIA peptide binding, primary screen, biochemical, fluorescence polarization, TAMRA-MyoIIA peptide. inhibition, % at 10.7 µM. actives 0.14% (n = 360,000). AID 652163, 2013;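 active = mean inhibition of at least 70% across replicates, with every replicate also reaching that level; inconclusive = mean inhibition reaches 70% but some replicates fall short; inactive = mean inhibition below 70%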
Target sequence (P26447 whole entry, looked up): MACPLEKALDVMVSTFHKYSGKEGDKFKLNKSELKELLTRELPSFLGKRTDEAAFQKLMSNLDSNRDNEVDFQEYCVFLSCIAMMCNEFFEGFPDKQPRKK
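Material: S100A4 monomer (human). Medium: Calcium-containing HEPES buffer, pH 7.2. Probe or stimulus: labelled myosin peptide probe, 5 nM. Compound dosing: one concentration per compound. Timing: polarization read 5 min after assay mix addition, stable 5–60 min. Benchmarks: DMSO as neutral control, TFP as positive control.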
ERAP1 HTS inh – human ERAP1 aminopeptidase inhibitors, primary screen, biochemical, single point, plate reader; actives 0.15% (n = 340,000); inhibition, % at 10.7 µM; recombinant ERAP1, Leu-AMC fluorescence, 60 min; Endoplasmic reticulum aminopeptidase 1 (Homo sapiens), Q9NZ08;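 active = mean replicate inhibition of at least 30%, or all replicates individually reaching that 30% level; inactive = mean below 30% and not every replicate reaching it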
Large screens that a line does not name were inactive; ! = not confirmed by another sample.

C[C@@H]1CN([C@H](C)CO)C(=O)c2cccc(NS(=O)(=O)c3ccccc3)c2O[C@H]1CN(C)C(=O)Nc1ccccc1	none
Nc1ccccc1Sc1ccc(C(=O)c2ccccc2C(=O)O)cc1[N+](=O)[O-]	none (no result: ERAP1 HTS inh)
CCCS(=O)(=O)N1CCn2c(nc3ccccc32)C1	SIRT5 block 15
COc1ccccc1NC(=O)N[C@H]1CC[C@H](CC(=O)NCc2ccc(Cl)c(Cl)c2)O[C@H]1CO	none
Cc1noc(C)c1S(=O)(=O)Nc1ccc2c(c1)C(=O)N([C@H](C)CO)C[C@H](C)[C@@H](CN(C)S(=O)(=O)c1c(C)noc1C)OCCCC[C@H](C)O2	none
O=C(NN(c1ccccc1)c1ccccc1)c1ccc([N+](=O)[O-])o1	rRNA inh HTS -28.8
C=CCNC(=S)Nc1sc2c(c1C(N)=O)CCCC2	rRNA inh HTS -31
Cc1ccc(S(=O)(=O)Nc2ccc3c(c2)C(=O)N([C@@H](C)CO)C[C@H](C)[C@@H](CN(C)C(=O)Nc2cccc4ccccc24)OCCCC[C@H](C)O3)cc1	SIRT5 block 16
COc1ccc(C(NC(=O)CC(C)C)c2c(O)ccc3ccccc23)cc1 (stereo not given)	none
COc1ccc(C(=O)Nc2cccc(NC(=O)c3cccs3)c2)cc1	none
O=C(NCc1cccc(Cl)c1)c1ccc2c(c1)SC1=NS(=O)(=O)CCN12	none
C[C@H]1CN([C@@H](C)CO)C(=O)Cc2cc(NS(=O)(=O)c3ccc(Cl)cc3)ccc2O[C@@H]1CN(C)Cc1ccc2c(c1)OCO2	none
Cc1nn(Cc2ccccc2Cl)c(C)c1C(=O)N1CCN(c2ccccc2)CC1	rRNA inh HTS -27 (no result: CFTR F508del cor)
CC(C)NC(=O)N(Cc1ccc(Cl)cc1)Cc1cccs1	rRNA inh HTS -24.1
COc1ccc(C(=O)NNC(=S)NC(=O)c2ccc(Br)o2)cc1OC	none
Cc1cc2ccccc2n1CCNC(=O)c1ccc(Br)o1	S100A4 inh HTS 90
COc1cccc(CN2CCN(C(=O)c3cc(-c4cccnc4)nc4ccc(C)cc34)CC2)c1	rRNA inh HTS -27
CO[C@@H]1CN(C)C(=O)c2cc(NS(=O)(=O)CC(F)(F)F)ccc2OC[C@@H](C)N(C)C[C@H]1C	S100A4 inh HTS 105.9 (no result: CFTR F508del cor)
Cc1ccc(S(=O)(=O)Nc2ccc3c(c2)C(=O)N([C@@H](C)CO)C[C@H](C)[C@H](CN(C)S(=O)(=O)c2ccc(C)cc2)OCCCC[C@@H](C)O3)cc1	CFTR F508del cor 9.1
CCOC(=O)C(=N/O)/C(C)=N/NC(=O)C(=O)Nc1ccc(Cl)cc1	rRNA inh HTS -20
COCC(=O)N1CC2(C1)CN(C(=O)CN1CCOCC1)[C@H](CO)c1c2c2ccc(OC)cc2n1C	none (no result: SIRT5 block, S100A4 inh HTS, ERAP1 HTS inh)
COc1ccc(NC(=O)Nc2c(O)ccc3ccccc23)cc1	rRNA inh HTS -26
O=C(CCc1ccccc1)NC(NC(=S)Nc1ccc(Br)cc1)C(Cl)(Cl)Cl (stereo not given)	none
COc1cccc(CN2CC3(CN(Cc4ccccn4)C3)c3c([nH]c4cc(OC)ccc34)[C@H]2CO)c1	none (no result: SIRT5 block)
CC1CN(C(=O)c2cccc(S(=O)(=O)N3CCN(c4ccc(F)cc4)CC3)c2)CC(C)O1 (stereo not given)	none
COc1ccc(C(=O)Nc2ccc(NC(C)=O)cc2)cc1S(=O)(=O)N1CCCC1	rRNA inh HTS -33
CN(c1ccc(O)cc1)c1nc(O)c(C2=c3ccccc3=NC2=O)s1	SIRT5 block 20 (no result: ERAP1 HTS inh)
CC(=O)C[C@@H](O)CC(=O)[C@H]1OC(=O)[C@H](C)C/C=C\Cc2ccccc21	none (no result: ERAP1 HTS inh)
C[C@H](CO)N1C[C@H](C)[C@@H](CN(C)Cc2ccc(C(F)(F)F)cc2)OCCCC[C@H](C)Oc2ccc(NS(=O)(=O)c3cccs3)cc2C1=O	SIRT5 block 21
CCS(=O)(=O)Nc1ccc2c(c1)C(=O)N(C)[C@H]1CC[C@H](CC(=O)NCCCN3CCOCC3)O[C@H]1CO2	none
O=c1c2ccccc2nc(COc2ccccc2)n1/N=C/c1ccc(O)cc1O	rRNA inh HTS -31 (no result: ERAP1 HTS inh)
COc1ccc(CNC(=O)C[C@H]2CC[C@@H]3[C@@H](COc4ccc(NC(=O)C5CC5)cc4C(=O)N3C)O2)cc1	none
C[C@H]1CN([C@@H](C)CO)S(=O)(=O)c2ccc(C#CC3(O)CCCC3)cc2O[C@H]1CN(C)C(=O)Cc1ccncc1	none
Cc1ccc(S(=O)(=O)N(C)C[C@H]2OCCCC[C@H](C)Oc3ccc(NS(=O)(=O)c4ccccc4)cc3C(=O)N([C@@H](C)CO)C[C@@H]2C)cc1	SIRT5 block 19
CCOC(=O)CSc1nc(=O)n2ccc(C)cc2n1	SIRT5 block 31.2
Cc1n[nH]c(C)c1S(=O)(=O)N1CCC(C(=O)N2CCn3c2nc2ccccc23)CC1	rRNA inh HTS -23
CNC[C@@H]1OCCCC[C@@H](C)Oc2ccc(NS(=O)(=O)c3ccccc3)cc2C(=O)N([C@@H](C)CO)C[C@@H]1C	none
O=C(Nc1cccc(NC(=O)c2cccs2)c1)c1ccc(F)cc1	rRNA inh HTS -28
O=C(CN1CCOCC1)N1CCCCN2[C@@H](CO)[C@@H](c3ccc(-c4ccccc4)cc3)[C@@H]2C1	none
Cc1[nH]c2ccccc2c1/C=N/Nc1ccccn1	none
C[C@@H]1CN([C@H](C)CO)C(=O)Cc2cc(NS(=O)(=O)c3ccccc3)ccc2O[C@H]1CN(C)Cc1ccc(Cl)c(Cl)c1	SIRT5 block 18.1
COc1ccccc1OCC(=O)Nc1ccc(S(=O)(=O)N2CCCC2)cc1	none (no result: SIRT5 block)
C[C@H]1CN([C@@H](C)CO)S(=O)(=O)c2ccc(/C=C/c3ccccc3)cc2O[C@H]1CN(C)C(=O)NC1CCCCC1	SIRT5 block 26!
CN(C)CCN(C(=O)c1ccc2c(c1)CCCC2)c1nc2c(F)cccc2s1	rRNA inh HTS -18
CN1c2ccc(-c3ccc(F)cc3)cc2[C@@H]2[C@@H](CCN2C(=O)c2ccncc2)[C@@H]1CO	SIRT5 block 19 (no result: ERAP1 HTS inh)
COCCNC(=S)Nc1ccc(Cl)c(Cl)c1	none (no result: CFTR F508del cor)
CC1CC(CC(=O)Nc2nc(-c3ccccc3)cs2)C(=O)O1 (stereo not given)	rRNA inh HTS -24.1
Cc1ccccc1S(=O)(=O)N1CCCCN2[C@H](CO)[C@@H](c3ccc(-c4cccc(F)c4)cc3)[C@@H]2C1	none (no result: S100A4 inh HTS, ERAP1 HTS inh)
S=c1nc(-c2ccccc2Cl)n(Cc2cccnc2)c2c1CCCC2	rRNA inh HTS -26 (no result: CFTR F508del cor)
N#Cc1cccc(-c2ccc([C@@H]3[C@@H](CO)N4CCCCN(S(=O)(=O)c5ccccc5)C[C@@H]34)cc2)c1	none (no result: S100A4 inh HTS, ERAP1 HTS inh)
C[C@@H]1CN([C@H](C)CO)C(=O)c2cc(NS(=O)(=O)c3ccc(Cl)cc3)ccc2O[C@H]1CN(C)S(C)(=O)=O	none (no result: SIRT5 block, S100A4 inh HTS, ERAP1 HTS inh)
CCN(CC)CCC(=O)Nc1cccc2c1C(=O)c1ccccc1C2=O	CFTR F508del cor 23.9
CCn1cc(Br)c(C(=O)Nc2ccc(C(=O)OC(C)C)cc2)n1	rRNA inh HTS -21
